Published values of several laboratories.
Lines come from different studies, so protocols differ.
Route: oral

| SMILES | test system | setting | Tmax [h] |
| --- | --- | --- | --- |
| CC(C)(O)c1ccccc1-c1ccc2[nH]c(/C=C/c3ccc(C(F)(F)F)cc3)nc2c1 | male human, plasma | 120 mg, single dose, fasted | 3 |
| C#C[C@]1(COP(=O)(O)OP(=O)(O)OP(=O)(O)O)O[C@@H](n2cnc3c(N)nc(F)nc32)C[C@@H]1O | human, plasma | 200 mg, single dose | 6 |
| CS(=O)(=O)CCC#N | human, plasma | 300 mg, multiple doses, once daily | 1 |
| NS(=O)(=O)NCCNc1nonc1C(=NO)Nc1ccc(F)c(Br)c1 | human, plasma | 700 mg, multiple doses, twice daily, steady state, patients | 3 |
| C[C@@H](Nc1cc(F)cc(F)c1)c1cc(C(=O)N(C)C)cc2c(=O)cc(N3CCOCC3)oc12 | human, plasma | 30 mg, single dose, patients | 2 |
| Cn1cc(-c2ccc(S(=O)(=O)[C@@H]3C[C@@H](C(=O)NC4(C#N)CC4)N(C(=O)C4(C(F)(F)F)CC4)C3)c(C(F)(F)F)c2)cn1 | human, plasma | 600 mg, single dose, fasted, healthy volunteers | 3.5 |
| CC(C)(Sc1ccncc1-c1ccc(C#N)c2ccccc12)C(=O)O | male human, plasma | 5 mg, single dose, fed, healthy volunteers | 1.25 |
| COc1ccc([C@@H]2CN(C(=O)[C@@H](O)CO)C[C@@]2(C)[C@@H](C)O)cc1OC1CN(c2ccc(C)cn2)C1 | human, plasma | 5 mg, single dose, healthy volunteers | 1.5 |
| CCc1nc2c(C)cc(N3CCN(CC(=O)N4CC(O)C4)CC3)cn2c1N(C)c1nc(-c2ccc(F)cc2)c(C#N)s1 | human, plasma | 600 mg, single dose, fasted, healthy volunteers | 1.8 |
| CC(C)n1cc(C#N)c2cc(-n3cc(C(=O)O)cn3)ccc21 | human, plasma | 100 mg, single dose, fasted, healthy volunteers | 3.5 |
| C=CC(=O)N(C)CCOc1c(N)ncnc1-c1cc(F)cc(NC(=O)c2ccc(C3CC3)cc2F)c1C | human, blood | 60 mg, single dose, healthy volunteers | 1.01 |
